Laboratory results published in ChEMBL document CHEMBL2417442, “Modulation of αvβ₃- and α₅β₁-integrin-mediated adhesion by dehydro-β-amino acids containing peptidomimetics” (Eur J Med Chem, 2013).
Active and inactive are the calls of the source. The rule behind the calls is not given here.

Experiments:
Integrin alpha-5/beta-1 [1] = target: T1, Integrin alpha-5/beta-1 (Homo sapiens, UniProt P05556+P08648); assay: Inhibition of alpha5beta1 integrin-mediated human K562 cell adhesion to fibronectin incubated for 30 mins before plating measured after 1 hr; format: protein-complex assay
Procedure, shortened: (§1)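 Cells pre-incubated with a range of compound concentrations for 30 min at room temperature. Then 50000 cells/well plated on fibronectin (10 µg/mL) coated overnight at 4°C and left 1 h at room temperature. After PBS washes, adherent cells were quantified by hexosaminidase activity: 4-nitrophenyl-N-acetyl-β-D-glucosaminide in citrate buffer pH 5 with Triton X-100, stopped with glycine/EDTA pH 10.4, read at 405 nm. Quadruplicates, at least three repeats; IC50 fitted.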
Target sequence in this assay (P05556 21-798 limits assumed): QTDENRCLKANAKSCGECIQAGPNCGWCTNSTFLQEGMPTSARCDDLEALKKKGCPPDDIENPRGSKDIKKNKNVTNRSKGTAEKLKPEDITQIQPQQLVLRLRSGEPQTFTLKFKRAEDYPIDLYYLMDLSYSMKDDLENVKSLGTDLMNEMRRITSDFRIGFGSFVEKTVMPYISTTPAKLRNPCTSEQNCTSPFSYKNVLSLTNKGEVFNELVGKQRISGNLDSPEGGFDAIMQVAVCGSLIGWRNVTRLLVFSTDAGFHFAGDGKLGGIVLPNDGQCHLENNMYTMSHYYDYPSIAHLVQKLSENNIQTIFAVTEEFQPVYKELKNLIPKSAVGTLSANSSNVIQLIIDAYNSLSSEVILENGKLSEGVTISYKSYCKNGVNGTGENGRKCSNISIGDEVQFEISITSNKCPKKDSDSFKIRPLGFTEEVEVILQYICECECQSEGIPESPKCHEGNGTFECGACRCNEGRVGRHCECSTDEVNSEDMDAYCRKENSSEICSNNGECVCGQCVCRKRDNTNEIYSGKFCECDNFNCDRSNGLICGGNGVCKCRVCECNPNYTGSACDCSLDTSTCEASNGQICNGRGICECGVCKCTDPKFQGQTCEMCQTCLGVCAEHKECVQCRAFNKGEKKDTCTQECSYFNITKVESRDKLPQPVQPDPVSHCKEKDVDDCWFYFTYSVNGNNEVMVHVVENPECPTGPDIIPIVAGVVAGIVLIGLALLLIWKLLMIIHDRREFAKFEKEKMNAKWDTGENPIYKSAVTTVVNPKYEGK
Target sequence in this assay (P08648 42-894 limits assumed): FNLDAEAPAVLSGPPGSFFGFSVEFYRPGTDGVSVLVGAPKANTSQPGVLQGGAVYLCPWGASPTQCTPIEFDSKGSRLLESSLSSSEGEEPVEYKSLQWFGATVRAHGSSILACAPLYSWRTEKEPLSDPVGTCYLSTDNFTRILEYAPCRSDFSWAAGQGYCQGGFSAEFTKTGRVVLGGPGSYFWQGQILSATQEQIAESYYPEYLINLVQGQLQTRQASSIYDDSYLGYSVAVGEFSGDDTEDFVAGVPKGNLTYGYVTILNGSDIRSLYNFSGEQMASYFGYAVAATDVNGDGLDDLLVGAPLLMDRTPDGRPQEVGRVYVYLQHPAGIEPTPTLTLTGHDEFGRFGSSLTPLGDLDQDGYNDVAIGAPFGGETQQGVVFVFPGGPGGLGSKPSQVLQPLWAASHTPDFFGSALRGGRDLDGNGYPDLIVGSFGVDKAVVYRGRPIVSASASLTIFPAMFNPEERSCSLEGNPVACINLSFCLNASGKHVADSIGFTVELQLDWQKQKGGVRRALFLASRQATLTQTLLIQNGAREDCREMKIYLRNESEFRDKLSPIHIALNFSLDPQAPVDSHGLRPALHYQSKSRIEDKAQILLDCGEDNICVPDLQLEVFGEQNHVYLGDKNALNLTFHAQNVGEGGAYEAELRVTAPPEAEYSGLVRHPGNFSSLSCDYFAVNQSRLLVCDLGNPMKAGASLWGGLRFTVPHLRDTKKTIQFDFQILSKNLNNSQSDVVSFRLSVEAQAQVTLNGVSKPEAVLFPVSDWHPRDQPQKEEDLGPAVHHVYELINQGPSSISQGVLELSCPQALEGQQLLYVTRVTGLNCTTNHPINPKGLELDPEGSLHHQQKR
Target sequence in this assay (P08648 895-1049 limits assumed): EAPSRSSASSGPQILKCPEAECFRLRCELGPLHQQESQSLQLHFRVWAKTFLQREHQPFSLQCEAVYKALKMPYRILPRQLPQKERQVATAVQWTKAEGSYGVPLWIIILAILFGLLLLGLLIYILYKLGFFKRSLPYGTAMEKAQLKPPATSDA

Integrin alpha-V/beta-3 [2] = target: T2, Integrin alpha-V/beta-3 (Homo sapiens, UniProt P05106+P06756); assay: Inhibition of alphaVbeta3 integrin-mediated human SK-MEL-24 cell adhesion to fibronectin incubated for 30 mins before plating measured after 1 hr; format: protein-complex assay; procedure, shortened: as §1
Target sequence in this assay (P05106 27-788 limits assumed): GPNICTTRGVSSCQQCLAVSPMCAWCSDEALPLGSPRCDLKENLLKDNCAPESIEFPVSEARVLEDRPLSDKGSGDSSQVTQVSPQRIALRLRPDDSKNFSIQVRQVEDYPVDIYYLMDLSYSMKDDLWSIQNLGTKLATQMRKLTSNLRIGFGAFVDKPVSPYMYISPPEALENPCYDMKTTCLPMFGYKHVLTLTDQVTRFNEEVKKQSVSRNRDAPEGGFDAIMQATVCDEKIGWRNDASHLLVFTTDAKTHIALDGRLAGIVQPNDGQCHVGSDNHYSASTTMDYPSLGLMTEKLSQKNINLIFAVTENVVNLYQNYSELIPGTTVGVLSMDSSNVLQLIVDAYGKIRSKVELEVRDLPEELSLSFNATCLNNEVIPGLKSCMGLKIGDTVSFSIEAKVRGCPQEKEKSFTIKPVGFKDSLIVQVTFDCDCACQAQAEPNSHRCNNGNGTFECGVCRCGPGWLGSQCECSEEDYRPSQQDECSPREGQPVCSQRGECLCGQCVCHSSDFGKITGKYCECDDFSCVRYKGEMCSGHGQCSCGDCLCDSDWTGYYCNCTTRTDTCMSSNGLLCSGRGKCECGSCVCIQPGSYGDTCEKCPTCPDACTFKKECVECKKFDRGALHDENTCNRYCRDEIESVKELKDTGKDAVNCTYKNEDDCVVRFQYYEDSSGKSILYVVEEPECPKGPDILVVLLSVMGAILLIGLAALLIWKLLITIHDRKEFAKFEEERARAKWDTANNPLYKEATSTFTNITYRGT
Target sequence in this assay (P06756 31-889 limits assumed): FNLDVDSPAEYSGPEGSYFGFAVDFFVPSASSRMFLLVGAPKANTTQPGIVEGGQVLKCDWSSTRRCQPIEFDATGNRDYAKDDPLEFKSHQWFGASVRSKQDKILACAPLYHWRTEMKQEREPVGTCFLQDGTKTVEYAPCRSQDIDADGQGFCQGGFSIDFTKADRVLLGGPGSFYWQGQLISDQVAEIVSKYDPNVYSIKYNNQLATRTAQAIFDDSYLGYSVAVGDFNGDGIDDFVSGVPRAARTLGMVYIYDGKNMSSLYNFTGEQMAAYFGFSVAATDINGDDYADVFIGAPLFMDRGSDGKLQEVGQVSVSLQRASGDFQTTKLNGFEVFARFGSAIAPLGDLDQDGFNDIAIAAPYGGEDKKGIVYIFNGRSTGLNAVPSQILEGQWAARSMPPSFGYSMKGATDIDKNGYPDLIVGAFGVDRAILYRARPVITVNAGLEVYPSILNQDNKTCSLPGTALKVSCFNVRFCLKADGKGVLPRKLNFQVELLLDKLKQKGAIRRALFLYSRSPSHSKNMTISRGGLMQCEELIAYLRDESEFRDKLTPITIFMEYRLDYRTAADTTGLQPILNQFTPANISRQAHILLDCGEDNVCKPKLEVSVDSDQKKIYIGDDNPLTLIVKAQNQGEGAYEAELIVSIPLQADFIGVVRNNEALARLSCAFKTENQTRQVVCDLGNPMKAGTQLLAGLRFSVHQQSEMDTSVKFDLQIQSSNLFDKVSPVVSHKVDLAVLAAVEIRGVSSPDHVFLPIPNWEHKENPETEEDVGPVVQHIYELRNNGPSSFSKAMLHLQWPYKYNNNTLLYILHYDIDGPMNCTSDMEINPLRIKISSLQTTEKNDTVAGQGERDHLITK
Target sequence in this assay (P06756 891-1048 limits assumed): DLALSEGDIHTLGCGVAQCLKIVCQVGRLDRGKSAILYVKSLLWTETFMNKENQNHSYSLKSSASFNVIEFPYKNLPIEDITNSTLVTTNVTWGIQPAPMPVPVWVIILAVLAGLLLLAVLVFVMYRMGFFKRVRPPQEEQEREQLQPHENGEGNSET

Integrin alpha-V/beta-3 [3] = target: T2, Integrin alpha-V/beta-3; assay: Inhibition of alphaVbeta3 integrin in human DAOY cells assessed as inhibition of fibronectin-induced ERK1/2 phosphorylation at 10 uM incubated for 30 mins prior to fibronectin challenge measured after 90 mins by Western blotting analysis; format: cell-based
Procedure, shortened: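 DAOY medulloblastoma cells serum-starved 16 h in DMEM, detached, then given compound at 10 µM for 30 min. Plated 90 min on fibronectin (10 µg/ml)-coated, BSA-blocked plates; suspension cells as control. Lysed with phosphatase inhibitors, separated on 12% SDS-PAGE and immunoblotted for phospho-ERK1/2 and total ERK1/2.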

Integrin alpha-V/beta-3 [4] = target: T2, Integrin alpha-V/beta-3; assay: Inhibition of alphaVbeta3 integrin-mediated human DAOY cell adhesion to fibronectin incubated for 30 mins before plating measured after 1 hr; format: protein-complex assay; procedure, shortened: as §1
Integrin alpha-5/beta-1 [5] = target: T1, Integrin alpha-5/beta-1; assay: Inhibition of alpha5beta1 integrin in human K562 cells assessed as inhibition of fibronectin-induced ERK1/2 phosphorylation at 10 uM incubated for 60 mins prior to fibronectin challenge measured after 60 mins by Western blotting analysis; format: cell-based
Procedure, shortened: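 K562 cells, PMA-differentiated (25 ng/mL for 40 h), then serum-starved 16 h in RPMI-1640 with 1% FBS. Compound at 10 µM for 60 min in suspension, then plated 60 min on fibronectin (10 µg/ml)-coated, 1% BSA-blocked plates. Suspension cells served as control and PMA 65 nM as positive control. Lysates run on 12% SDS-PAGE and blotted for phospho- and total ERK1/2. pERK normalized to total ERK by densitometry; mean ± SEM, n=6.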

Compound	IC50 (Integrin alpha-5/beta-1 [1]) [nM]	IC50 (Integrin alpha-V/beta-3 [2]) [nM]	inhibition (Integrin alpha-V/beta-3 [3])	inhibition (Integrin alpha-V/beta-3 [4])	inhibition (Integrin alpha-5/beta-1 [5])
H-GRGDNP-OH	> 100000	230	–	–	–
H-GRGDTP-OH	930	0.62	–	–	–
CCCN(C(=O)CC(=O)O)C1=C(C)CC(c2ccccc2)N([C@@H](C)c2ccc(N)cc2)C1=O (some centres not stated)	57	71	–	–	–
CC1=C(C(=O)NCc2ccc(N)cc2)C(C(C)C)N(C(=O)CC(=O)O)O1 (configuration not stated)	1050	8800	–	–	–
C/C=C1\C(=O)N(CC(=O)O)C(=O)N(Cc2ccc(NC(=O)CN)cc2)C1C(C)C (configuration not stated)	> 100000	> 100000	–	–	–

More lines, in order of falling IC50 (Integrin alpha-5/beta-1 [1]), values ahead:

IC50 (Integrin alpha-5/beta-1 [1]) [nM]	IC50 (Integrin alpha-V/beta-3 [2]) [nM]	inhibition (Integrin alpha-V/beta-3 [3])	inhibition (Integrin alpha-V/beta-3 [4])	inhibition (Integrin alpha-5/beta-1 [5])	Compound
9800	1490	–	–	–	C/C=C(\C(=O)O)C(NCc1ccc(N)cc1)C(C)C (configuration not stated)
9800	120	Active	Active	–	C/C=C(\C(=O)NCC(=O)O)C(C)NCc1ccc(N)cc1 (configuration not stated)
2100	830	–	–	–	C/C=C(\C(=O)O)C(NCc1ccc(N)cc1)C1CCCCC1 (configuration not stated)
220	2000	–	–	–	C/C=C(\C(=O)NCC(=O)O)C(NCc1ccc(N)cc1)C(C)C (configuration not stated)
170	270	Active	Active	Active	C/C=C(\C(=O)NCC(=O)O)C(NCc1ccc(NC(=O)CN)cc1)C(C)C (configuration not stated)
19	> 100000	–	–	–	C/C=C(\C(=O)O)C(C)NCc1ccc(N)cc1 (configuration not stated)
